Measurements from ChEMBL document CHEMBL3352514, “Anti-cancer activity of carbamate derivatives of melampomagnolide B” (Bioorg Med Chem Lett, 2014).

Experiments:
[1] = tested on: HL-60(TB); test: Growth inhibition of human HL-60(TB) cells; type: functional
Procedure, shortened: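 Tested in the NCI 60 human tumour cell line panel. Compounds were first screened at a single concentration of 10 µM, and hits were then run in a five-dose assay. Growth was read as the change in optical density, expressed as a percentage of control. GI50 is the concentration that halves cellular growth, taken from the NCI database.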

[2] = tested on: MCF7; test: Growth inhibition of human MCF7 cells; type: functional
Procedure, shortened: (§1)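 NCI 60-cell-line tumour panel. Compounds were first screened at a single concentration of 10 µM, then tested in 5-dose assays. Growth was read as the change in optical density, expressed as a percentage of control. GI50 is the concentration (µM) that halves cellular growth, and the values were taken from the NCI database.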

[3] = tested on: DU-145; test: Growth inhibition of human DU145 cells; type: functional; procedure, shortened: as §1
[4] = Growth inhibition of human COLO205 cells; type: functional; settings: COLO 205; procedure, shortened: as §1
[5] = tested on: CAKI-1; test: Growth inhibition of human CAKI-1 cells; type: functional; procedure, shortened: as §1
[6] = tested on: MDA-MB-468; test: Growth inhibition of human MDA-MB-468 cells; type: functional; procedure, shortened: as §1
[7] = Growth inhibition of human HCT116 cells; type: functional; settings: HCT-116; procedure, shortened: as §1
[8] = tested on: CCRF-CEM; test: Growth inhibition of human CCRF-CEM cells; type: functional; procedure, shortened: as §1
[9] = Growth inhibition of human RXF393 cells; type: functional; settings: RXF 393; procedure, shortened: as §1
[10] = tested on: T47D; test: Growth inhibition of human T47D cells; type: functional; procedure, shortened: as §1
[11] = tested on: M14; test: Growth inhibition of human M14 cells; type: functional; procedure, shortened: as §1
[12] = Growth inhibition of human LOXIMVI cells; type: functional; settings: LOX IMVI; procedure, shortened: as §1
[13] = tested on: MDA-MB-435; test: Growth inhibition of human MDA-MB-435 cells; type: functional; procedure, shortened: as §1
[14] = tested on: Malme-3M; test: Growth inhibition of human MALME-3M cells; type: functional; procedure, shortened: as §1
[15] = tested on: TK-10; test: Growth inhibition of human TK10 cells; type: functional; procedure, shortened: as §1
[16] = Growth inhibition of human MOLT4 cells; type: functional; settings: MOLT-4; procedure, shortened: as §1
[17] = tested on: NCI-H522; test: Growth inhibition of human NCI-H522 cells; type: functional; procedure, shortened: as §1
[18] = tested on: SW-620; test: Growth inhibition of human SW620 cells; type: functional; procedure, shortened: as §1
[19] = Growth inhibition of human OVCAR3 cells; type: functional; settings: OVCAR-3; procedure, shortened: as §1
[20] = tested on: SNB-75; test: Growth inhibition of human SNB75 cells; type: functional; procedure, shortened: as §1
[21] = Half life in human plasma; type: ADME, cell-free
[22] = tested on: ACHN; test: Growth inhibition of human ACHN cells; type: functional; procedure, shortened: as §1
[23] = Growth inhibition of human RPMI8226 cells; type: functional; settings: RPMI-8226; procedure, shortened: as §1
[24] = tested on: IGROV-1; test: Growth inhibition of human IGROV1 cells; type: functional; procedure, shortened: as §1
[25] = Growth inhibition of human BT549 cells; type: functional; settings: BT-549; procedure, shortened: as §1
[26] = tested on: K562; test: Growth inhibition of human K562 cells; type: functional; procedure, shortened: as §1
[27] = tested on: SR; test: Growth inhibition of human SR cells; type: functional; procedure, shortened: as §1
[28] = Growth inhibition of human SF539 cells; type: functional; settings: SF-539; procedure, shortened: as §1
[29] = Growth inhibition of human HOP92 cells; type: functional; settings: HOP-92; procedure, shortened: as §1

Structure (SMILES) | GI50 [2] [µM] | GI50 [3] [µM] | GI50 [4] [µM] | GI50 [5] [µM] | GI50 [7] [µM] | GI50 [8] [µM] | GI50 [9] [µM] | GI50 [10] [µM] | GI50 [11] [µM] | GI50 [12] [µM] | GI50 [13] [µM] | GI50 [15] [µM] | GI50 [16] [µM] | GI50 [17] [µM] | GI50 [18] [µM] | GI50 [22] [µM] | GI50 [23] [µM] | GI50 [24] [µM] | GI50 [25] [µM] | GI50 [28] [µM] | other results
C=C1C(=O)O[C@H]2[C@H]1CC/C(COC(=O)NCCN1CCOCC1)=C\CC[C@@]1(C)O[C@@H]21 | 3.54 | 3.74 | 8.89 | 4.31 | 2.87 | 3.03 | 3 | 6.32 | 7.97 | 4.84 | 5.89 | 3.93 | 5 | 2.13 | 3.48 | 3.74 | 5.72 | 3.49 | 4.99 | 14.4 | GI50 [1]: 3.59 µM; GI50 [6]: 3.26 µM; GI50 [14]: 6.12 µM; GI50 [19]: 6.2 µM; GI50 [20]: 19.5 µM; half-life [21]: 1.67 h; GI50 [26]: 3.37 µM; GI50 [27]: 3.65 µM; GI50 [29]: 2.3 µM
C=C1C(=O)O[C@H]2[C@H]1CC/C(COC(=O)Nc1n[nH]c(SC)n1)=C\CC[C@@]1(C)O[C@@H]21 | 1.33 | 3.49 | 1.79 | 1.99 | 1.13 | 0.62 | 0.9 | 2.23 | 1.59 | 1.95 | 2.24 | 2.51 | 2.32 | 1.26 | 1.12 | 1.75 | 2.57 | 3.66 | 1.47 | 1.76 | GI50 [6]: 1.29 µM; GI50 [14]: 2.32 µM; GI50 [20]: 1.71 µM; half-life [21]: 1.67 h; GI50 [27]: 2.36 µM; GI50 [29]: 0.65 µM
C=C1C(=O)O[C@H]2[C@H]1CC/C(COC(=O)NCCN1CCCC1)=C\CC[C@@]1(C)O[C@@H]21 | 3.91 | 7.42 | 4.78 | 6.86 | 3.18 | 2.49 | 4.08 | 4.86 | 9.65 | 7.88 | 6.56 | 3.11 | 3.48 | 1.78 | 3.46 | 3.8 | 8.71 | 4.09 | 4.75 | 15 | GI50 [1]: 4.15 µM; GI50 [6]: 2.3 µM; GI50 [14]: 4.18 µM; GI50 [19]: 8.41 µM; GI50 [20]: 18 µM; half-life [21]: 1.67 h; GI50 [26]: 3.26 µM; GI50 [27]: 10.2 µM; GI50 [29]: 2.25 µM
C=C1C(=O)O[C@H]2[C@H]1CC/C(COC(=O)NCCc1ccccn1)=C\CC[C@@]1(C)O[C@@H]21 | 2.85 | 4.59 | 3.54 | 2.88 | 1.89 | 2.65 | 2.22 | 6.19 | 5.58 | 4.96 | 6.01 | 3.78 | 5.54 | 1.64 | 3.13 | 2.75 | 8.2 | 14.4 | 2.6 | 5.77 | GI50 [6]: 3.22 µM; GI50 [14]: 7.52 µM; GI50 [20]: 3.78 µM; half-life [21]: 1.67 h; GI50 [27]: 4.1 µM; GI50 [29]: 2.25 µM
C=C1C(=O)O[C@@H]2C3O[C@]3(C)CC/C=C(\C)CC[C@@H]12 (stereo not given in full) |  |  |  | 10 | 10 |  |  |  |  |  |  |  |  |  |  |  |  |  |  |  | 
C/C1=C\CC[C@@]2(C)O[C@@H]2[C@H]2OC(=O)C(CN(C)C)[C@@H]2CC1 (stereo not given in full) [DIMETHYLAMINOPARTHENOLIDE] | 5.01 | 5.01 | 31.6 | 12.5 | 5.01 | 1.99 | 15.8 | 39.8 | 15.8 | 10 | 7.94 | 3.16 | 3.16 | 2.51 | 3.98 | 15.8 | 2.51 | 19.9 | 5.01 | 2.51 | GI50 [1]: 1.58 µM; GI50 [19]: 12.5 µM; GI50 [26]: 2.51 µM; GI50 [29]: 10 µM
C=C1C(=O)O[C@H]2[C@H]1CC/C(COC(=O)N1CCC(F)(F)CC1)=C\CC[C@@]1(C)O[C@@H]21 | 1.62 | 2.44 | 2.06 | 2.03 | 1.41 | 0.68 | 1.2 | 3.07 | 2.84 | 2.23 | 0.46 | 2.6 | 2.05 | 1.25 | 1.46 | 1.79 | 1.98 | 2.31 | 2.69 | 1.98 | GI50 [1]: 2.04 µM; GI50 [6]: 0.57 µM; GI50 [14]: 1.9 µM; GI50 [19]: 1.69 µM; GI50 [20]: 6.13 µM; half-life [21]: 8 h; GI50 [26]: 3.45 µM; GI50 [27]: 1.38 µM; GI50 [29]: 1.45 µM
